Fewer inactive variants are shown than the library holds.
B1: tRNA (parent)
chain: GUUCCGUUGGCGUAAUGGUAACGCGUCUCCCUCCUAAGGAGAAGACUGCGGGUUCGAGUCCCGUACGGAACG

Variants of: B1
Experiment: yeast fitness relative to wild type (ratio to wild type); higher = fitter; tRNA-Arg(CCU), competitive growth, 37 C, YPD
In short: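 A pool of Saccharomyces cerevisiae strains, each with a tRNA-Arg(CCU) gene variant at the native genomic locus, was competed in YPD at 37°C for 24 hours across six parallel replicates. The variants had been chemically synthesised at a 3% per-site mutation rate over 69 sites, and gene amplicons before and after competition were read by 100-nucleotide paired-end sequencing. Darwinian fitness relative to wild type rested on changes in genotype frequencies. Genotypes required ≥ 100 starting reads, and estimates < 0.5 were set to 0.5.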

Variant	yeast fitness
U2C G18C A21G	0.569
U2C G18C A21G C27A C30U G38A	≤ 0.5
U2C G18C G23C C33U G39A A43U C62A G63C	0.851
U2C G23A C24U A45U C60A	0.61
U2C G23A G38A G56C C61U	≤ 0.5
U2C G23A G38A G56C C61U G67A	≤ 0.5
U2C G23C C31G C33U A42G G52C A70G	≤ 0.5
U2C G23C C31G C33U A42G G67U	≤ 0.5
U2C G23C C55G	0.553
U2C G23C C55G A69U	≤ 0.5
U2C G25A A42U	0.561
U2C G25A A42U A65C G67U	0.578
U2C G25A A42U C55G	≤ 0.5
U2C G25A G52A	≤ 0.5
U2C G25C A36U G38A	≤ 0.5
U2C G38A	0.901
U2C G39A G44A	0.66
U2C G39U	0.819
U2C G44A	0.86
U2C G44A A70C	0.884
U2C G44A C46U A69C	0.784
U2C G44C	0.846
U2C G48A	0.928
U2C G48A C60U	≤ 0.5

Variant	yeast fitness
U2C G48C C49U U53C	≤ 0.5
U2C G50A U54A G67A	≤ 0.5
U2C G50C C60G	≤ 0.5
U2C G51A	0.822
U2C G51C	0.687
U2C G52C	0.661
U2C G56C	0.727
U2C G58A G68C	0.645
U2C G63A	0.799
U2C G67U	0.81
U2C U3A A14C C30U A40U C49U	≤ 0.5
U2C U3A A40C	≤ 0.5
U2C U3A C31G U35A	≤ 0.5
U2C U3C A21C C24A A65C	≤ 0.5
U2C U3C A45G C61A	≤ 0.5
U2C U3C C22U C34U	≤ 0.5
U2C U3C C34U	0.571
U2C U3C C34U G63A	≤ 0.5
U2C U3C G25C C27G	≤ 0.5
U2C U3G G18A A65U	≤ 0.5
U2C U7A C22A A36U A45U C60U C62U C66U	0.541
U2C U7A C24A A37G A42U G48C U54A	≤ 0.5
U2C U7A C34U G44C	≤ 0.5
U2C U7G U32A U59A	0.501

Variant	yeast fitness
U2C U8A G38C C60A	≤ 0.5
U2C U8G C49A C55U C66A A69C	≤ 0.5
U2C U8G G23A C24G G44A	≤ 0.5
U2C U13A C61U	≤ 0.5
U2C U13A G39C C60G	≤ 0.5
U2C U13C	0.991
U2C U13C C22G U26A C31U A42C G50C U64A C66U G68C	≤ 0.5
U2C U13C C61G	≤ 0.5
U2C U13C G38A	0.596
U2C U13G C22U C60G A65G	≤ 0.5
U2C U16A A40G G48A	≤ 0.5
U2C U16A C49U A65C A69C	≤ 0.5
U2C U16A G38C G63A	0.552
U2C U16A G67C	0.644
U2C U16C C22A U35A A45C	≤ 0.5
U2C U16C C27G C55U U59G	≤ 0.5
U2C U16C C27G G68A	≤ 0.5
U2C U16G	0.96
U2C U19A	0.845
U2C U19A C24U G38A U54C C66A	≤ 0.5
U2C U19A U26A C29A C46G U54A	≤ 0.5
U2C U19C U54A A69C	≤ 0.5
U2C U19C U59A	0.582
U2C U19G A69C	0.543

Variant	yeast fitness
U2C U26C C55A	0.732
U2C U26C C61G G63A A69U	0.56
U2C U26G	0.997
U2C U28A	0.563
U2C U28A A43C A57C C62A	0.572
U2C U28A G52A	≤ 0.5
U2C U28A G67A	≤ 0.5
U2C U28C	0.912
U2C U28C A37U U53A	0.547
U2C U28C C34U	≤ 0.5
U2C U28G A43U G56C A57U G67A	≤ 0.5
U2C U32A A65G	≤ 0.5
U2C U32G	0.674
U2C U35A C55A C66A	0.521
U2C U35A C60A	≤ 0.5
U2C U35C	0.829
U2C U35G A40C	0.587
U2C U47A	0.982
U2C U47A A70G	1.15
U2C U47A U53A	≤ 0.5
U2C U47A U64A	≤ 0.5
U2C U47C G67C	0.719
U2C U53A	0.7
U2C U54A	0.612

Variant	yeast fitness
U2C U64G C66A	≤ 0.5
U2G	0.994
U2G A14C A42C	≤ 0.5
U2G A14C A42C C49U A65C	≤ 0.5
U2G A14C C30U U54G C55A	≤ 0.5
U2G A14U	0.502
U2G A14U C22G C30G G58A	≤ 0.5
U2G A15G	0.812
U2G A15U	0.75
U2G A15U C24G U53A U64A	≤ 0.5
U2G A15U C62A	0.613
U2G A20C C27U C46A	0.614
U2G A20C G25A A69C	≤ 0.5
U2G A20C G38A	≤ 0.5
U2G A20C G38A C46A	≤ 0.5
U2G A20G C33U G39A A65G	≤ 0.5
U2G A20G C46A	0.618
U2G A20U	0.757
U2G A20U G25C C49G	≤ 0.5
U2G A21C C22U C31U C33U C62A	≤ 0.5
U2G A21G A40G	≤ 0.5
U2G A21G A57C G63A	≤ 0.5
U2G A21G C49U	0.708
U2G A36G A69U	0.56

Variant	yeast fitness
U2G A36G G51A	≤ 0.5
U2G A36U C46G C62A A69C	≤ 0.5
U2G A37C G41A C49U	≤ 0.5
U2G A37C G41A C49U C60G	0.51
U2G A37C U54C	≤ 0.5
U2G A40C A65G C66G	≤ 0.5
U2G A40C G63A G68C	≤ 0.5
U2G A40G G41C C60G	0.688
U2G A42C U47A A65U	≤ 0.5
U2G A42U	0.804
U2G A43C	1.07
U2G A43G G56A	0.589
U2G A43U	0.996
U2G A43U G67C	0.668
U2G A45C C49U C55U	≤ 0.5
U2G A45G	0.869
U2G A45U C46G A69C	0.537
U2G A45U C66U	0.555
U2G A45U G67C	≤ 0.5
U2G A57C G68U	≤ 0.5
U2G A57G	0.82
U2G A57U	0.66
U2G A65C	0.897
U2G A70G	1.07

Variant	yeast fitness
U2G A70U	0.917
U2G C4A A37U	≤ 0.5
U2G C4A C22U U28G A42U C62U A70U	≤ 0.5
U2G C4A C22U U28G A42U G68U	≤ 0.5
U2G C4A G38C G50A	0.713
U2G C4A U16C	≤ 0.5
U2G C4A U16C C31U A70U	≤ 0.5
U2G C4A U16C C61G	0.571
U2G C4U A36G A45U	0.537
U2G C4U C11G G18C U32C C34U A45U A70U	≤ 0.5
U2G C4U C27A C66A	≤ 0.5
U2G C4U C29G	≤ 0.5
U2G C4U C33G A37U U64G	≤ 0.5
U2G C4U C34G	≤ 0.5
U2G C4U C60G	0.54
U2G C4U C62U G68U	≤ 0.5
U2G C4U G25A A40C C46U	≤ 0.5
U2G C4U G56A C61A C62U A65U A69C	≤ 0.5
U2G C4U U16A C27G A42U U53C	0.564
U2G C5A	0.725
U2G C5A A57U	≤ 0.5
U2G C5A G10C	≤ 0.5
U2G C5A U19A A43G	≤ 0.5
